Test results as given in ChEMBL document CHEMBL1145930, “Synthesis and evaluation of nitroheterocyclic carbamate prodrugs for use with nitroreductase-mediated gene-directed enzyme prodrug therapy” (J Med Chem, 2003).
pIC50: −log10 of the molar value. In brackets after ≈: the same amount, converted by molar mass.

Key:
EMT6 [1] = experiment: Ratio between EMT6 and EMT6-NTRpuro was determined; format: functional, Mus musculus
Summary of the method: (§1)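 Parental and stably NTR-transfected cells were tested in parallel by aerobic SRB growth inhibition (18 h exposure, readout 4–5 days later). The ratio is IC50(NTR-ve)/IC50(NTR+ve), calculated within each experiment. Selection drug was kept during passage but omitted during experiments: puromycin 15 µM for V79, 5 µM for EMT6; G418 300 µg/mL for SKOV3/WiDr.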

V79 [2] = experiment: Inhibitory activity was determined against V79 cell line in chinese hamster; format: functional, cell-based; conditions: Cricetulus griseus
Summary of the method: (§2)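 Aerobic growth inhibition of log-phase cells (parental NTR-negative lines). Cultures seeded 24 h before an 18 h drug exposure; cell density read 4–5 days later by sulforhodamine B staining. IC50 is the concentration giving 50% growth inhibition versus same-plate controls. Mean ± SEM of up to five independent experiments.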

SK-OV-3 [3] = experiment: Ratio between SKOV3 and SKOV3-NTR neo was determined; format: functional, Homo sapiens; summary of the method: as §1
[4] = Solubility in alpha-MEM culture medium; format: physicochemical
Summary of the method: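 Solubility measured in α-MEM culture medium with 5% fetal calf serum, by HPLC analysis of the supernatant of a saturated solution.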

V79 [5] = experiment: Ratio between V79 and V79-NTRpuro was determined; format: functional, Cricetulus griseus; summary of the method: as §1
WiDr [6] = experiment: Ratio between WiDr and WiDr-NTRneo was determined; format: functional, Homo sapiens; summary of the method: as §1
Mus musculus = experiment: In vivo maximum tolerance dose in C3H mice by ip administration; format: functional
Summary of the method: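 Male C3H mice (ca. 25 g), groups of six, given single ip doses in 10^(1/8)-fold increments. Vehicle DMSO at 1 μL/g for most compounds; CB1954 given in 10% DMA/40% PEG400/50% water at 10 μL/g. Animals observed daily for 60 days; any losing >15% body weight or becoming moribund were terminated.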

WiDr [7] = experiment: Inhibitory activity was determined against WiDr cell line in human; format: functional, cell-based; summary of the method: as §2
SK-OV-3 [8] = experiment: Inhibitory activity was determined against SKOV3 cell line in human; format: functional, cell-based; summary of the method: as §2
EMT6 [9] = experiment: Inhibitory activity against EMT6 murine cell line; format: functional, cell-based; conditions: Mus musculus; summary of the method: as §2
EMT6 [10] = experiment: Inhibitory activity against EMT6 (mouse mammary carcinoma) murine cell line; format: functional, cell-based; summary of the method: as §2
SK-OV-3 [11] = experiment: Inhibitory activity against SKOV3 (human ovarian carcinoma) cell line in human; format: functional, cell-based; summary of the method: as §2

| Compound | Ratio (EMT6 [1]) | pIC50 (V79 [2]) | Ratio (SK-OV-3 [3]) | solubility [4] | Ratio (V79 [5]) | Ratio (WiDr [6]) | MTD (Mus musculus) | pIC50 (WiDr [7]) | pIC50 (SK-OV-3 [8]) | pIC50 (EMT6 [9]) | pIC50 (EMT6 [10]) | pIC50 (SK-OV-3 [11]) |
| --- | --- | --- | --- | --- | --- | --- | --- | --- | --- | --- | --- | --- |
| COc1cc2cc(C(=O)C3CN(CCl)c4cc(NC(=O)OCc5cnc([N+](=O)[O-])n5C)c5ccccc5c43)[nH]c2c(OC)c1OC (centres undefined) | 62 | 4.62 | 21 | 17 µM (≈ 11 µg/mL) | 14.7 | 40 | >1000 µM | 4.12 | 4.12 | 4.71 |  |  |
| COc1cc2cc(C(=O)C3CN(CCl)c4cc(NC(=O)OCc5ncc([N+](=O)[O-])n5C)c5ccccc5c43)[nH]c2c(OC)c1OC (centres undefined) | 71 | 4.17 | 50 | 8 µM (≈ 5.19 µg/mL) | 10 | 100 | >1000 µM | 3.64 | 3.84 | 4.11 |  |  |
| COc1cc2cc(C(=O)C3CN(CCl)c4cc(NC(=O)OCc5ccc([N+](=O)[O-])o5)c5ccccc5c43)[nH]c2c(OC)c1OC (centres undefined) | 1.2 | 4.70 | 1.2 | 11 µM (≈ 6.99 µg/mL) | 1.1 | 1.9 |  | 4.05 | 4.12 | 4.74 |  |  |
| COc1cc2cc(C(=O)C3CN(CCl)c4cc(NC(=O)OCc5c([N+](=O)[O-])ncn5C)c5ccccc5c43)[nH]c2c(OC)c1OC (centres undefined) | 2.1 | 4.26 | 4.8 | 13 µM (≈ 8.44 µg/mL) | 1.2 | 2.8 |  | 3.70 | 3.73 | 4.14 |  |  |
| COc1cc2cc(C(=O)C3CN(CCl)c4cc(NC(=O)OCc5ccc([N+](=O)[O-])s5)c5ccccc5c43)[nH]c2c(OC)c1OC (centres undefined) | 16 | 8.46 | 7 | 4 µM (≈ 2.6 µg/mL) | 3.1 | 13.5 |  | 7.74 | 7.97 | 8.37 |  |  |
| COc1cc2cc(C(=O)N3CC(CCl)c4c3cc(N)c3ccccc43)[nH]c2c(OC)c1OC (centres undefined) | 2 | 9.48 | 0.55 | 197 µM (≈ 91.8 µg/mL) | 0.9 | 0.9 |  | 8.80 | 8.96 | 9.43 |  |  |
| COc1cc2cc(C(=O)C3CN(CCl)c4cc(NC(=O)OCc5ncn(C)c5[N+](=O)[O-])c5ccccc5c43)[nH]c2c(OC)c1OC (centres undefined) | 6.5 | 4.36 | 5.6 | 5.5 µM (≈ 3.57 µg/mL) | 1.4 | 3.4 |  | 7.62 | 4.21 | 4.20 |  |  |
| COc1cc2cc(C(=O)C3CN(CCl)c4cc(NC(=O)OCc5cnn(C)c5[N+](=O)[O-])c5ccccc5c43)[nH]c2c(OC)c1OC (centres undefined) | 87 | 4.39 | 30.3 | 8 µM (≈ 5.19 µg/mL) | 37 | 13.5 |  | 7.95 | 7.49 | 4.41 |  |  |
| NC(=O)c1cc(N2CC2)c([N+](=O)[O-])cc1[N+](=O)[O-] [TRETAZICAR] | 930 |  | 317 | 1600 µM (≈ 403 µg/mL) | 2090 | 51 |  |  |  |  | 4.15 | 3.76 |
| CCOC(=O)c1cc([N+](=O)[O-])c(COC(=O)Nc2cc3c(c4ccccc24)C(C(=O)c2cc4cc(OC)c(OC)c(OC)c4[nH]2)CN3CCl)n1C (centres undefined) |  | 4.28 | 0.8 | 21 µM (≈ 15.1 µg/mL) | 1.8 | 1.3 |  | 3.65 | 4.01 |  |  |  |
| COc1cc2cc(C(=O)C3CN(CCl)c4cc(NC(=O)OCc5c([N+](=O)[O-])ccn5C)c5ccccc5c43)[nH]c2c(OC)c1OC (centres undefined) | 1.5 | 8.22 | 0.7 | 8.4 µM (≈ 5.44 µg/mL) | 0.9 | 1.4 |  | 7.55 | 7.60 | 4.82 |  |  |
| COc1cc2cc(C(=O)C3CN(CCl)c4cc(NC(=O)OCc5ncc([N+](=O)[O-])n5CCO)c5ccccc5c43)[nH]c2c(OC)c1OC (centres undefined) | 11 | 4.03 | 26 | 20 µM (≈ 13.6 µg/mL) | 1.2 | 12.4 |  | 3.37 | 3.42 | 3.89 |  |  |
| COc1cc2cc(C(=O)C3CN(CCl)c4cc(NC(=O)OCc5ccc([N+](=O)[O-])n5C)c5ccccc5c43)[nH]c2c(OC)c1OC (centres undefined) | 1.2 | 4.28 | 1.3 | 9 µM (≈ 5.83 µg/mL) | 1 | 2.5 |  | 3.74 | 3.58 | 4.31 |  |  |
| CCOC(=O)c1cc(COC(=O)Nc2cc3c(c4ccccc24)C(C(=O)c2cc4cc(OC)c(OC)c(OC)c4[nH]2)CN3CCl)c([N+](=O)[O-])n1C (centres undefined) | 12 | 4.62 | 9.6 |  | 2 | 13 |  | 4.03 | 4.01 | 4.55 |  |  |
| NC(=O)c1cc(N(CCBr)CCBr)c([N+](=O)[O-])cc1[N+](=O)[O-] | 1380 |  | 211 | 40 µM (≈ 17.6 µg/mL) | 302 | 174 |  |  | 4.24 | 4.27 |  |  |
| COc1cc2cc(C(=O)C3CN(CCl)c4cc(NC(=O)OCc5ccn(C)c5[N+](=O)[O-])c5ccccc5c43)[nH]c2c(OC)c1OC (centres undefined) | 1.3 | 4.21 | 0.5 | 18 µM (≈ 11.7 µg/mL) | 1.5 | 1.8 |  | 3.66 | 3.94 | 4.19 |  |  |
